Target: T1, Oxytocin receptor (Homo sapiens, UniProt P30559)
T1 sequence (P30559 whole entry): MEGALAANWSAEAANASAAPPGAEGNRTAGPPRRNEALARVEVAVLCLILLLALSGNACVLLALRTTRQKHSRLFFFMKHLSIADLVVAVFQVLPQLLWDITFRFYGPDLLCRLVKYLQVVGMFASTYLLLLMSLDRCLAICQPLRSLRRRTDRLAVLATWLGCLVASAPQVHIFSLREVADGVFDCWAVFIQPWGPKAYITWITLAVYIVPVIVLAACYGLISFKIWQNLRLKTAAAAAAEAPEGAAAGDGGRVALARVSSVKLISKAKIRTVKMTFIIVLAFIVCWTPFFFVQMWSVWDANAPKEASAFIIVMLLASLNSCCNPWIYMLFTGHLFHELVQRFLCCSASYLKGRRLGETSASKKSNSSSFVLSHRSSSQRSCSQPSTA
Experiment: Displacement of [3H]oxytocin from human oxytocin receptor

IC50 [µM]	SMILES
> 100	O=C(Cn1c(-c2ccccc2)nc2ccc(OCCCN3CCOCC3)cc2c1=O)NCC1CC1

Target: Vasopressin V1a receptor (Homo sapiens) (UniProt P37288)
Experiment: Displacement of [3H]AVP from human vasopressin V1a receptor at 5 uM
How it was run: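 Membrane binding using membranes from CHO cells stably expressing human V1a receptor, with 5 nM [3H]-AVP (final) and test compound in 50 mM Tris–HCl pH 7.4, 5 mM MgCl2, 1 mg/mL BSA and 0.5% DMSO. Incubated 60 min at room temperature, then rapid filtration over polyethylenimine-soaked GF/B filters. Filters washed with ice-cold Tris–HCl, dried 30 min at 55 °C, scintillation counted.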

Chain of Vasopressin V1a receptor (Homo sapiens) (P37288 whole entry, looked up): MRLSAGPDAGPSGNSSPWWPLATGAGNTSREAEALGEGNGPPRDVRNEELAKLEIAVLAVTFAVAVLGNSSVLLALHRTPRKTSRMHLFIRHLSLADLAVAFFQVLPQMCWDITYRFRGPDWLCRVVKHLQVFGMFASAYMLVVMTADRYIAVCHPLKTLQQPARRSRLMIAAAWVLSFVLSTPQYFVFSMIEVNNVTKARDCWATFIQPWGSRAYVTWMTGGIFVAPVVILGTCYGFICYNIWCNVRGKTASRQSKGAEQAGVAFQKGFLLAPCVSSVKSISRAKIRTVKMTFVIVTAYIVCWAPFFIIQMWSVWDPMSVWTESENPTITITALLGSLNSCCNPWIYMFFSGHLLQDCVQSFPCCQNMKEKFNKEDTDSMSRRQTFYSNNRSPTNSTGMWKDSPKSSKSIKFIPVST

inhibition [%]	SMILES
6	O=C(Cn1c(-c2ccccc2)nc2ccc(OCCCN3CCOCC3)cc2c1=O)NCC1CC1

Target: Vasopressin V2 receptor (Homo sapiens, UniProt P30518)
Experiment: Displacement of [3H]AVP from human vasopressin V2 receptor

Chain of Vasopressin V2 receptor (P30518 whole entry): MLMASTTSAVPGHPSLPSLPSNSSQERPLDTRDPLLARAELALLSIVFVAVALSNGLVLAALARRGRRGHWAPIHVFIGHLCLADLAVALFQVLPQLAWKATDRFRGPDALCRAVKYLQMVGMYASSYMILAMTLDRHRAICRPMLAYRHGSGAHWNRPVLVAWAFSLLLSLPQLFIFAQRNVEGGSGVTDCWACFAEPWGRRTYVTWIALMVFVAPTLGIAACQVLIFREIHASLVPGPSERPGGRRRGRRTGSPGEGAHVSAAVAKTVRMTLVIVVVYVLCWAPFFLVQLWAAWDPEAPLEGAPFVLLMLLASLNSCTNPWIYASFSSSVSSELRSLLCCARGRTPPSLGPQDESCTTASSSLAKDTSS

IC50 [µM]	SMILES
> 100	O=C(Cn1c(-c2ccccc2)nc2ccc(OCCCN3CCOCC3)cc2c1=O)NCC1CC1

Target: T2, Vasopressin V1b receptor (Rattus norvegicus, UniProt P48974)
T2 sequence (P48974 whole entry): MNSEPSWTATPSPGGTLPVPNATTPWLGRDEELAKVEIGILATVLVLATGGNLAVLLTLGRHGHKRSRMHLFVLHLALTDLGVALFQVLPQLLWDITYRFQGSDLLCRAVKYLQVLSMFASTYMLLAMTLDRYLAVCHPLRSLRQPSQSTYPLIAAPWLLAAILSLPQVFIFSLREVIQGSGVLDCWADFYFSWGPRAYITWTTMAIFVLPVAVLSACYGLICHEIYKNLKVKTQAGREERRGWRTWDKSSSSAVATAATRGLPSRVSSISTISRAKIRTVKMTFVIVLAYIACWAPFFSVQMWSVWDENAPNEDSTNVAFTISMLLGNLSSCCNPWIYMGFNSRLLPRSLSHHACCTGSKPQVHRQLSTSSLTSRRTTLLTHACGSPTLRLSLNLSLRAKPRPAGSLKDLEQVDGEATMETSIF
Experiment: Displacement of [3H]AVP from rat vasopressin V3 receptor

IC50 [µM]	SMILES
0.21	O=C(Cn1c(-c2ccccc2)nc2ccc(OCCCN3CCOCC3)cc2c1=O)NCC1CC1

Target: T3, Vasopressin V1b receptor (Homo sapiens, UniProt P47901)
T3 sequence (P47901 whole entry): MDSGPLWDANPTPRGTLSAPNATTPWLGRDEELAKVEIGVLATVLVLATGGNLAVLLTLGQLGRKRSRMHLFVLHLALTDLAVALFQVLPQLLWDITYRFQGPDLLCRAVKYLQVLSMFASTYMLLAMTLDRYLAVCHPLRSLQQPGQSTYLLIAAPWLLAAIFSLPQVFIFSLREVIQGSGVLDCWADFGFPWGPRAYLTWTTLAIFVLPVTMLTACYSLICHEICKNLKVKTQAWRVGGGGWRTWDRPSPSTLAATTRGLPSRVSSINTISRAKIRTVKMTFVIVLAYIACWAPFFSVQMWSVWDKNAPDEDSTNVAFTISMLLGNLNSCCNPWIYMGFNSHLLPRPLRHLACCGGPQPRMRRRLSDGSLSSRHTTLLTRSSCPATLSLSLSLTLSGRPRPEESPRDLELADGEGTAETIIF
Experiment: Displacement of [3H]AVP from human vasopresin3 receptor expressed in CHO cells
Type: cell-based
How it was run: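 Whole-cell binding on CHO cells stably expressing human V3 (V1b) receptor, grown at 37 °C with 5% CO2. Cells seeded at 30,000 per well, cultured overnight at 37 °C, then washed twice with PBS. Serially diluted compounds plus 5 nM [3H]-AVP (final) in PBS with 10 mM MgCl2, 0.1% BSA and 1% DMSO, 30 min at room temperature. Washed, air dried, scintillation counted.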

SMILES	IC50 [µM]
O=C(Cn1c(-c2ccccc2)nc2ccc(O)cc2c1=O)NCC1CC1	> 100
CC(C)C[C@H](N)COc1ccc2nc(-c3ccccc3)n(CC(=O)NCC3CC3)c(=O)c2c1	2.1
O=C(Cn1c(-c2ccccc2)nc2ccc(OCCCN3CCCCCC3)cc2c1=O)NCC1CC1	0.34
CN1CCN(CCCCOc2ccc3nc(-c4ccccc4)n(CC(=O)NCC4CC4)c(=O)c3c2)CC1	4.8
CC(C)C[C@@H](COc1ccc2nc(-c3ccccc3)n(CC(=O)NCC3CC3)c(=O)c2c1)NC(=O)[C@@H](N)Cc1ccc(O)cc1	0.2
COC1CCN(CCCOc2ccc3nc(-c4ccccc4)n(CC(=O)NCC4CC4)c(=O)c3c2)CC1	0.71
O=C(Cn1c(-c2ccccc2)nc2ccc(OCCCN3CCNCC3)cc2c1=O)NCC1CC1	25.8
NCCOc1ccc2nc(-c3ccccc3)n(CC(=O)NCC3CC3)c(=O)c2c1	4
O=C(Cn1c(-c2ccccc2)nc2ccc(OCCCN3CCOCC3)cc2c1=O)NCC1CC1	0.12
NCCCCCOc1ccc2nc(-c3ccccc3)n(CC(=O)NCC3CC3)c(=O)c2c1	> 30
O=C(Cn1c(-c2ccccc2)nc2ccc(OCCCN3CCC(O)CC3)cc2c1=O)NCC1CC1	1.1
CNCCCOc1ccc2nc(-c3ccccc3)n(CC(=O)NCC3CC3)c(=O)c2c1	7.6
CN1CCN(CCCOc2ccc3nc(-c4ccccc4)n(CC(=O)NCC4CC4)c(=O)c3c2)CC1	1.7
O=C(Cn1c(-c2ccccc2)nc2ccc(OCCCN3CCCC3)cc2c1=O)NCC1CC1	1.8
O=C(CCc1ccc(O)cc1)NCCOc1ccc2nc(-c3ccccc3)n(CC(=O)NCC3CC3)c(=O)c2c1	> 100

Next, values leading:

IC50 [µM]	SMILES
30.5	NCC(=O)NCCOc1ccc2nc(-c3ccccc3)n(CC(=O)NCC3CC3)c(=O)c2c1
3.8	CCN(CC)CCCOc1ccc2nc(-c3ccccc3)n(CC(=O)NCC3CC3)c(=O)c2c1
22	CN1CCN(CCOc2ccc3nc(-c4ccccc4)n(CC(=O)NCC4CC4)c(=O)c3c2)CC1
5.1	CC(C)C[C@@H](COc1ccc2nc(-c3ccccc3)n(CC(=O)NCC3CC3)c(=O)c2c1)NC(=O)CN
3.6	NCCCOc1ccc2nc(-c3ccccc3)n(CC(=O)NCC3CC3)c(=O)c2c1
0.31	O=C(Cn1c(-c2ccccc2)nc2ccc(OCCCN3CCCCC3)cc2c1=O)NCC1CC1
> 30	NCCCCOc1ccc2nc(-c3ccccc3)n(CC(=O)NCC3CC3)c(=O)c2c1
> 100	NCCCCCCOc1ccc2nc(-c3ccccc3)n(CC(=O)NCC3CC3)c(=O)c2c1
